Measured values taken from ChEMBL document CHEMBL1828511, “Searching for new NO-donor aspirin-like molecules: Furoxanylacyl derivatives of salicylic acid and related furazans” (Bioorg Med Chem, 2011).
The source made the active and inactive calls. The calls are words filed in the database; no cut-off is given here.

Columns and labels:
[1] = Stability of the compound in 0.1 M HCl at pH 1 assessed as compound remaining at 100 uM after 3 hrs by RP-HPLC analysis; format: physicochemical; conditions: read-out: Stability
[2] = Stability of the compound in human serum assessed as half life at 200 uM by RP-HPLC analysis; format: ADME, cell-free
How it was run: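 Compound added from 10 mM acetonitrile stock to human serum preheated to 37 °C. Disappearance followed by RP-HPLC (C18; acetonitrile/water 55:45, 0.1% TFA). Half-life from pseudo-first-order fit.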

[3] = Antiaggregatory activity in human platelet rich plasma assessed as inhibition of collagen-induced platelet aggregation preincubated for 10 mins before collagen challenge measured after 10 mins by aggregometry; format: functional
How it was run: (§1)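 PRP from citrated human blood (200g, 20 min). Compound preincubated 10 min, then submaximal collagen (0.8–1.5 µg/mL) added. Light transmission recorded at 37 °C under stirring (1000 rpm) for 10 min. Vehicle 0.5% DMSO. Result is % inhibition versus control. IC50 by nonlinear regression, otherwise % inhibition at 300 µM. At least five experiments.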

Rattus norvegicus [4] = assay: Antiinflammatory activity in Wistar rat assessed as inhibition of carrageenan-induced paw edema at 120 mg/kg, administered intragastrically immediately after carrageenan challenge measured after 3 hrs by water plethysmometer relative to control; format: functional; conditions: po, route intragastric
How it was run: (§2)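 Male Wistar rats (180–200 g). Edema induced by intraplantar 0.1 mL of 1% carrageenan in 1% CMC into the right hindpaw. Compounds given intragastrically in 1% CMC (10 mL/kg) immediately afterwards. Aspirin at 120 mg/kg, others equimolar. Paw volume by water plethysmometer before and at 3 h. Reported as % inhibition versus vehicle (=100). Groups of 6–8, mean ± SEM, Dunnett's test.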

[5] = Stability of the compound in phosphate buffer at pH 7.4 assessed as compound remaining at 100 uM after 3 hrs by RP-HPLC analysis; format: physicochemical; conditions: read-out: Stability
How it was run: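 Each compound was incubated in pH 7.4 aqueous buffer at a final 100 µM and held at 37 ± 0.5 °C. Aliquots taken at timed intervals were run on RP-HPLC (C18; acetonitrile/water 55:45 with 0.1% TFA; 1.2 mL/min), calibrated linearly over 1–200 µM. Remaining ester versus time was fitted to one-phase exponential decay.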

Rattus norvegicus [6] = assay: Ulcerogenicity in Wistar rat assessed as damage in gastric mucosa-lesion index at 120 mg/kg, administered intragastrically after 3 hrs by stereomicroscopy; format: toxicity, organism-based; parameters: dose 120 mg/kg, route intragastric; conditions: in vivo, po
How it was run: (§3)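 Male Wistar rats (180–200 g), fasted 24 h with water available. Groups of 8–10 given aspirin 120 mg/kg intragastrically, or equimolar doses, in 1% CMC. Killed 3 h later. Glandular mucosa examined under stereomicroscope. Each hemorrhagic lesion scored by greatest length and summed as lesion index. Mean ± SEM, ANOVA with Newman–Keuls test.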

[7] = Stability of the compound in phosphate buffer at pH 7.4 assessed as half life at 100 uM by RP-HPLC analysis; format: physicochemical
How it was run: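 Compound held at 37 °C, final concentration 100 µM. Aliquots taken over time and analysed by RP-HPLC (C18; acetonitrile/water 55:45 with 0.1% TFA). Pseudo-first-order rate constants and half-lives obtained by fitting remaining ester versus time to one-phase exponential decay.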

[8] = biological target: Prostaglandin G/H synthase 1 (Homo sapiens) (UniProt P23219); assay: Inhibition of COX1 in human platelets assessed as inhibition of A23187-stimulated TXB2 production at 100 uM pre-incubated for 30 mins before addition of A23187 measured after 10 mins by EIA
How it was run: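 Washed human platelets (10⁸ cells/mL) incubated 30 min at 37 °C with compound, diluted from 400-fold DMSO stocks. A23187 (2 µM) then added for 10 min at 37 °C, and reaction stopped with methanol. Supernatant TXB2 measured by EIA. % inhibition versus untreated control, after subtracting no-ionophore background.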

[9] = biological target: T1, Prostaglandin G/H synthase 2 (Homo sapiens) (UniProt P35354); assay: Inhibition of COX2 in LPS-stimulated human monocytes assessed as inhibition of arachidonic acid-stimulated PGE2 production at 100 uM pre-incubated for 30 mins before addition of arachidonic acid measured after 15 mins by EIA; format: cell-based
T1 sequence (whole entry): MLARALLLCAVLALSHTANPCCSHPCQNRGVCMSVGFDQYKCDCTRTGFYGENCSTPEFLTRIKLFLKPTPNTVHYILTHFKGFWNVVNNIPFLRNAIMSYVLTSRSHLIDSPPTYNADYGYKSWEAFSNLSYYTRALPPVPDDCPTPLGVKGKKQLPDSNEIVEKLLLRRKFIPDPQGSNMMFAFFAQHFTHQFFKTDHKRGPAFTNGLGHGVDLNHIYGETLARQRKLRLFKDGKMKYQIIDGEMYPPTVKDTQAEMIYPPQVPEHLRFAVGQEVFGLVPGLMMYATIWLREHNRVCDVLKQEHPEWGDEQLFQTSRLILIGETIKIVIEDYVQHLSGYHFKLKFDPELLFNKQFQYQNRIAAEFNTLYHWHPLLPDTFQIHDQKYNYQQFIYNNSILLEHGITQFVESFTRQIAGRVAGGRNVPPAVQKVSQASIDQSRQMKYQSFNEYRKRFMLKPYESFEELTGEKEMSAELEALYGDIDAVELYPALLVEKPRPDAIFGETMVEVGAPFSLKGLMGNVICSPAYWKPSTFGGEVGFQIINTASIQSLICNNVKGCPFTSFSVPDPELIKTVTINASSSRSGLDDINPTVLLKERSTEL
How it was run: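 Human monocytes (10⁶ cells/mL) induced with LPS for 18 h at 37 °C, 5% CO2, then resuspended in FCS-free RPMI-1640. Compound (from 200-fold DMSO stocks) added for 30 min, then arachidonic acid (100 µM) for 15 min. Supernatant PGE2 by EIA. % inhibition versus untreated control, minus no-arachidonate background.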

[10] = Antiaggregatory activity in human platelet rich plasma assessed as inhibition of collagen-induced platelet aggregation preincubated for 10 mins before collagen challenge measured after 10 mins by aggregometry in presence of 50 uM of sGC inhibitor ODQ; format: functional
How it was run: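 Collagen-induced aggregation in human PRP run as in the standard assay, with the sGC inhibitor ODQ (50 µM) present. Compound preincubated 10 min before submaximal collagen (0.8–1.5 µg/mL). Light transmission followed 10 min at 37 °C. At least five experiments.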

Aorta [11] = assay: Vasodilatory activity in Wistar rat thoracic aorta assessed as relaxation of L-phenylephrine-induced vasoconstriction; format: functional, tissue-based
How it was run: (§4)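 Rat aortic strips equilibrated 120 min, then contracted with phenylephrine. At plateau, cumulative concentrations of vasodilator added. Tension recorded isometrically. Results given as EC50 ± SE. Where tested, ODQ was added to the bath 5 min before contraction.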

Aorta [12] = assay: Vasodilatory activity in Wistar rat thoracic aorta assessed as relaxation of L-phenylephrine-induced vasoconstriction in presence of 1 uM sGC inhibitor ODQ; format: functional, tissue-based; how it was run: as §4
Rattus norvegicus [13] = assay: Antiinflammatory activity in Wistar rat assessed as inhibition of carrageenan-induced paw edema at dose equimolar to 120 mg/kg aspirin, administered intragastrically immediately after carrageenan challenge measured after 3 hrs by water plethysmometer relative to control; format: functional; conditions: po, route intragastric; how it was run: as §2
Rattus norvegicus [14] = assay: Ulcerogenicity in Wistar rat assessed as damage in gastric mucosa-lesion index at dose equimolar to 120 mg/kg aspirin, administered intragastrically after 3 hrs by stereomicroscopy; format: toxicity, organism-based; parameters: dose 120 mg/kg, route intragastric; conditions: in vivo, po; how it was run: as §3
[15] = Antiaggregatory activity in human platelet rich plasma assessed as inhibition of collagen-induced platelet aggregation at 300 uM preincubated for 10 mins before collagen challenge measured after 10 mins by aggregometry; format: functional; how it was run: as §1
Thromboxane A2 receptor = biological target: T2, Thromboxane A2 receptor (Homo sapiens, UniProt P21731); assay: Antagonist activity at thromboxane receptor in human blood assessed as inhibition of U-46619-induced effect; format: functional
T2 sequence (P21731 whole entry): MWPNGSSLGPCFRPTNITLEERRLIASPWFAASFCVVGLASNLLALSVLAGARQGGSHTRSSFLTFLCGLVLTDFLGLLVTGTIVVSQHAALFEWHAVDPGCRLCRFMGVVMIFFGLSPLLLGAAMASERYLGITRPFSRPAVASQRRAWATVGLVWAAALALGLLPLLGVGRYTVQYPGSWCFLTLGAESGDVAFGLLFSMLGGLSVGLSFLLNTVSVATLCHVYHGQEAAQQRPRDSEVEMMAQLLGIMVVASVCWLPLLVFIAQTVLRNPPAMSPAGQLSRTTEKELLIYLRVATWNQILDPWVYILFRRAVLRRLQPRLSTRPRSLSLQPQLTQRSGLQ
How it was run: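 Citrated human blood pretreated with 1 mM acetylsalicylic acid; PRP made by 200g spin for 20 min. PRP incubated with compound or vehicle (0.5% DMSO), then challenged with U-46619 (0.5–2.5 µM). Aggregation recorded as light transmission at 37 °C with stirring. At least four experiments per compound.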

Sequence of Prostaglandin G/H synthase 1 (Homo sapiens) (P23219 whole entry): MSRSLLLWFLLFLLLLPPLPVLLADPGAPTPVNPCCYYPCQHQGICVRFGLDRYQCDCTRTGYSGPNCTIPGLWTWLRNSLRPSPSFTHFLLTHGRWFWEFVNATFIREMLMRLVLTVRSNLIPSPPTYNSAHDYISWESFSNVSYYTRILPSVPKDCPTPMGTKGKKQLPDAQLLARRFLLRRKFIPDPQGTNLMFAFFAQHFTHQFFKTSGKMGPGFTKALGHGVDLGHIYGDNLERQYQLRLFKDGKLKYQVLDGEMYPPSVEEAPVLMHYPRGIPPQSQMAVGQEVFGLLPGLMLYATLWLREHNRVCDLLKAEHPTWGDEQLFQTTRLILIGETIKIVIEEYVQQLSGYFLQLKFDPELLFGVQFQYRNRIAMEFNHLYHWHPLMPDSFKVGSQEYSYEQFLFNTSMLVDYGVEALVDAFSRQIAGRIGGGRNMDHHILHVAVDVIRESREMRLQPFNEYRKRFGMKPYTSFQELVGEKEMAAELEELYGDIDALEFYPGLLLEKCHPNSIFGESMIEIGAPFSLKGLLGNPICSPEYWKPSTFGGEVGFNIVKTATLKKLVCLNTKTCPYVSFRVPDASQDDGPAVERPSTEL

Compound	remaining at 3 h, 100 µM [1] [%]	half-life at 200 µM [2] [min]	IC50 [3] [µM]	inhibition in vivo at 120 mg/kg (Rattus norvegicus [4]) [%]	remaining at 3 h, 100 µM [5] [%]	UI (Rattus norvegicus [6]) [mm]	half-life at 100 µM [7] [min]	inhibition [8]	inhibition [9]	IC50 [10] [µM]	Activity (Aorta [11])	EC50 (Aorta [11]) [µM]	EC50 (Aorta [12]) [µM]	inhibition in vivo (Rattus norvegicus [13]) [%]	UI (Rattus norvegicus [14]) [mm]	inhibition at 300 µM [15] [%]	inhibition in vivo at 120 mg/kg (Rattus norvegicus [13]; dose 120 mg/kg) [%]	IC50 (Thromboxane A2 receptor) [µM]
CC(=O)Oc1ccccc1C(=O)O [ASPIRIN]	90	63	54	43	90	50												
N#Cc1c(CSCC(=O)Oc2ccccc2C(=O)O)no[n+]1[O-]	96	13	7.3				33	inactive	inactive	88	Dose-dependent effect	0.04	2.4	54.9	1.2			
N#Cc1nonc1CSCC(=O)Oc1ccccc1C(=O)O	96	14					38	inactive	inactive					38.9	0.2	36		
O=C(CCOc1nonc1-c1ccccc1)Oc1ccccc1C(=O)O	98	40					318	inactive	inactive					38.6	1.2	12		
O=C(CCOc1nonc1S(=O)(=O)c1ccccc1)Oc1ccccc1C(=O)O	97	35					370	inactive	inactive					38.8	0.3	2.6		
O=C(CCOc1no[n+]([O-])c1S(=O)(=O)c1ccccc1)Oc1ccccc1C(=O)O	96	30	7.8				360	inactive	inactive	152	Dose-dependent effect	0.014	0.97	49.6	0.4			
O=C(O)c1ccccc1O [SALICYLIC ACID]															1.1		36.8	
NC(=O)c1nonc1CSCC(=O)Oc1ccccc1C(=O)O	97	27	144				50	inactive	inactive					39.6	0.3			39
NC(=O)c1c(CSCC(=O)Oc2ccccc2C(=O)O)no[n+]1[O-]	97	27	66				45	inactive	inactive	59	Dose-dependent effect	23		39.4				38
O=C(CCOc1no[n+]([O-])c1-c1ccccc1)Oc1ccccc1C(=O)O	98	35					288	inactive	inactive		Dose-dependent effect	11		37.6	0.3	17		
